Measurements taken from ChEMBL document CHEMBL4715736, “Identification of anticancer agents based on the thieno[2,3-b]pyridine and 1H-pyrazole molecular scaffolds” (2016).

Experiments:
Type in all cases: functional
SR [1] = assay: Growth inhibition of human SR cells assessed as cell growth at 0.01 uM incubated for 48 hrs by sulforhodamine B assay relative to control; details: read-out: Activity
HOP-92 = assay: Growth inhibition of human HOP-92 cells assessed as cell growth at 0.01 uM incubated for 48 hrs by sulforhodamine B assay relative to control; details: read-out: Activity
HT-29 = assay: Growth inhibition of human HT-29 cells assessed as cell growth at 0.01 uM incubated for 48 hrs by sulforhodamine B assay relative to control; details: read-out: Activity
KM12 = assay: Growth inhibition of human KM12 cells assessed as cell growth at 0.01 uM incubated for 48 hrs by sulforhodamine B assay relative to control; details: read-out: Activity
SF-295 = assay: Growth inhibition of human SF-295 cells assessed as cell growth at 0.01 uM incubated for 48 hrs by sulforhodamine B assay relative to control; details: read-out: Activity
SK-MEL-2 = assay: Growth inhibition of human SK-MEL-2 cells assessed as cell growth at 0.01 uM incubated for 48 hrs by sulforhodamine B assay relative to control; details: read-out: Activity
SK-MEL-5 [2] = assay: Growth inhibition of human SK-MEL-5 cells assessed as cell growth at 0.01 uM incubated for 48 hrs by sulforhodamine B assay relative to control; details: read-out: Activity
ACHN = assay: Growth inhibition of human ACHN cells assessed as cell growth at 0.01 uM incubated for 48 hrs by sulforhodamine B assay relative to control; details: read-out: Activity
CAKI-1 [3] = assay: Growth inhibition of human CAKI-1 cells assessed as cell growth at 0.01 uM incubated for 48 hrs by sulforhodamine B assay relative to control; details: read-out: Activity
Outline: (§1)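 NCI Developmental Therapeutics Program NCI60 panel. Compounds that were active in the 10 µM one-dose screen went on to dose–response testing. Growth at each concentration is expressed relative to untreated control (100%). GI50 (concentration giving 50% of maximal inhibition of proliferation) and TGI (concentration giving total growth inhibition) were derived from the curves.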

SN12C = assay: Growth inhibition of human SN12C cells assessed as cell growth at 0.01 uM incubated for 48 hrs by sulforhodamine B assay relative to control; details: read-out: Activity
K562 = assay: Growth inhibition of human K562 cells assessed as cell growth at 0.1 uM incubated for 48 hrs by sulforhodamine B assay relative to control; details: read-out: Activity
SR [4] = assay: Growth inhibition of human SR cells assessed as cell growth at 0.1 uM incubated for 48 hrs by sulforhodamine B assay relative to control; details: read-out: Activity
SF-539 [5] = assay: Growth inhibition of human SF-539 cells assessed as cell growth at 0.1 uM incubated for 48 hrs by sulforhodamine B assay relative to control; details: read-out: Activity
SK-MEL-5 [6] = assay: Growth inhibition of human SK-MEL-5 cells assessed as cell growth at 0.1 uM incubated for 48 hrs by sulforhodamine B assay relative to control; details: read-out: Activity
MCF7 = assay: Growth inhibition of human MCF7 cells assessed as cell growth at 0.1 uM incubated for 48 hrs by sulforhodamine B assay relative to control; details: read-out: Activity
A549 = assay: Growth inhibition of human A549/ATCC cells assessed as cell growth at 1 uM incubated for 48 hrs by sulforhodamine B assay relative to control; details: read-out: Activity; outline: as §1
NCI-H460 = assay: Growth inhibition of human NCI-H460 cells assessed as cell growth at 1 uM incubated for 48 hrs by sulforhodamine B assay relative to control; details: read-out: Activity
COLO 205 = assay: Growth inhibition of human COLO 205 cells assessed as cell growth at 1 uM incubated for 48 hrs by sulforhodamine B assay relative to control; details: read-out: Activity; outline: as §1
HCC 2998 [7] = assay: Growth inhibition of human HCC 2998 cells assessed as cell growth at 1 uM incubated for 48 hrs by sulforhodamine B assay relative to control; details: read-out: Activity; outline: as §1
SF-539 [8] = assay: Growth inhibition of human SF-539 cells assessed as cell growth at 1 uM incubated for 48 hrs by sulforhodamine B assay relative to control; details: read-out: Activity
MDA-MB-435 [9] = assay: Growth inhibition of human MDA-MB-435 cells assessed as cell growth at 1 uM incubated for 48 hrs by sulforhodamine B assay relative to control; details: read-out: Activity
SK-MEL-5 [10] = assay: Growth inhibition of human SK-MEL-5 cells assessed as cell growth at 1 uM incubated for 48 hrs by sulforhodamine B assay relative to control; details: read-out: Activity
UACC-257 = assay: Growth inhibition of human UACC-257 cells assessed as cell growth at 1 uM incubated for 48 hrs by sulforhodamine B assay relative to control; details: read-out: Activity
UO-31 = assay: Growth inhibition of human UO-31 cells assessed as cell growth at 1 uM incubated for 48 hrs by sulforhodamine B assay relative to control; details: read-out: Activity
HCC 2998 [11] = assay: Growth inhibition of human HCC 2998 cells assessed as cell growth at 100 uM incubated for 48 hrs by sulforhodamine B assay relative to control; details: read-out: Activity; outline: as §1
SK-OV-3 = assay: Growth inhibition of human SK-OV-3 cells assessed as cell growth at 100 uM incubated for 48 hrs by sulforhodamine B assay relative to control; details: read-out: Activity
RXF 393 = assay: Growth inhibition of human RXF 393 cells assessed as cell growth at 100 uM incubated for 48 hrs by sulforhodamine B assay relative to control; details: read-out: Activity
Hs-578T = assay: Growth inhibition of human Hs-578T cells assessed as cell growth at 100 uM incubated for 48 hrs by sulforhodamine B assay relative to control; details: read-out: Activity
MDA-MB-435 [12] = assay: Growth inhibition of human MDA-MB-435 cells incubated for 48 hrs by sulforhodamine B assay; details: for CC50: read-out: LC50 (the source's name)
Outline: (§2)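 NCI60 panel at the NCI Developmental Therapeutics Program. Only compounds active in the 10 µM screen went to dose-response testing. GI50, the concentration giving 50% of maximal inhibition of proliferation, and TGI, the concentration giving total growth inhibition, were derived from the dose-response curves.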

786-0 = assay: Growth inhibition of human 786-0 cells incubated for 48 hrs by sulforhodamine B assay; details: for CC50: read-out: LC50 (the source's name); outline: as §1
A498 = assay: Growth inhibition of human A498 cells incubated for 48 hrs by sulforhodamine B assay; details: for CC50: read-out: LC50 (the source's name); outline: as §1
CAKI-1 [13] = assay: Growth inhibition of human CAKI-1 cells incubated for 48 hrs by sulforhodamine B assay; details: for CC50: read-out: LC50 (the source's name); outline: as §1
BT-549 = assay: Growth inhibition of human BT-549 cells incubated for 48 hrs by sulforhodamine B assay; outline: as §1
UACC-62 [14] = assay: Growth inhibition of human UACC-62 cells assessed as cell growth at 0.1 uM incubated for 48 hrs by sulforhodamine B assay relative to control; details: read-out: Activity
UACC-62 [15] = assay: Growth inhibition of human UACC-62 cells assessed as cell growth at 1 uM incubated for 48 hrs by sulforhodamine B assay relative to control; details: read-out: Activity
UACC-62 [16] = assay: Growth inhibition of human UACC-62 cells assessed as cell growth at 100 uM incubated for 48 hrs by sulforhodamine B assay relative to control; details: read-out: Activity
NCI-H23 = assay: Growth inhibition of human NCI-H23 cells incubated for 48 hrs by sulforhodamine B assay; outline: as §2

With CCc1ccccc1NC(=O)c1sc2nc3c(cc2c1N)C(=O)CCC3 the growth at 0.01 µM (SR [1]) was 100%, the growth at 0.01 µM (HOP-92) was 87% and the growth at 0.01 µM (HT-29) was 95%. For the same molecule, the growth at 0.01 µM (KM12) was 100%, the growth at 0.01 µM (SF-295) was 86% and the growth at 0.01 µM (SK-MEL-2) was 108%. The growth at 0.01 µM (SK-MEL-5 [2]) was 96%, the growth at 0.01 µM (ACHN) was 93% and the growth at 0.01 µM (CAKI-1 [3]) was 89%. It also gave a growth at 0.01 µM (SN12C) of 94%, a growth at 0.1 µM (K562) of 63% and a growth at 0.1 µM (SR [4]) of 96%. The growth at 0.1 µM (SF-539 [5]) was 93%, the growth at 0.1 µM (SK-MEL-5 [6]) was 82% and the growth at 0.1 µM (MCF7) was 83%. The growth at 1 µM (A549) was 39%, the growth at 1 µM (NCI-H460) was 9% and the growth at 1 µM (COLO 205) was -34%. It also gave a growth at 1 µM (HCC 2998 [7]) of 56%, a growth at 1 µM (SF-539 [8]) of 11% and a growth at 1 µM (MDA-MB-435 [9]) of -53%. The growth at 1 µM (SK-MEL-5 [10]) was 11%, the growth at 1 µM (UACC-257) was 52% and the growth at 1 µM (UO-31) was 50%. The growth at 100 µM (HCC 2998 [11]) was 3%, the growth at 100 µM (SK-OV-3) was -4% and the growth at 100 µM (RXF 393) was -41%. It also gave a growth at 100 µM (Hs-578T) of 15%, a GI50 (MDA-MB-435 [12]) of 46.4 nM and a TGI (MDA-MB-435 [12]) of 225 nM. For the same molecule, the CC50 (MDA-MB-435 [12]) was greater than 100000 nM, the GI50 (786-0) was 578 nM and the TGI (786-0) was no less than 100000 nM. It also gave a CC50 (786-0) greater than 100000 nM, a GI50 (A498) of 180 nM and a TGI (A498) of 4000 nM. The CC50 (A498) was greater than 100000 nM, the GI50 (CAKI-1 [13]) was 504 nM and the TGI (CAKI-1 [13]) was greater than 100000 nM. The CC50 (CAKI-1 [13]) was greater than 100000 nM, the GI50 (BT-549) was 27400 nM and the TGI (BT-549) was greater than 100000 nM. For the same molecule, the CC50 (BT-549; read-out: LC50 (the source's name)) was greater than 100000 nM.

In the case of CCc1cccc(C)c1NC(=O)c1sc2nc3c(cc2c1N)C(=O)CCC3, the growth at 0.01 µM (SR [1]) is reported as 96%, the growth at 0.01 µM (HOP-92) is reported as 82% and the growth at 0.01 µM (KM12) is reported as 96%. For the same molecule, the growth at 0.01 µM (SF-295) was 89%, the growth at 0.01 µM (SK-MEL-5 [2]) was 92% and the growth at 0.01 µM (ACHN) was 94%. The growth at 0.01 µM (CAKI-1 [3]) was 89%, the growth at 0.01 µM (SN12C) was 97% and the growth at 0.1 µM (K562) was 89%. The growth at 0.1 µM (SR [4]) was 101%, the growth at 0.1 µM (SF-539 [5]) was 89% and the growth at 0.1 µM (SK-MEL-5 [6]) was 89%. The growth at 0.1 µM (UACC-62 [14]) was 88%, the growth at 0.1 µM (MCF7) was 90% and the growth at 1 µM (A549) was 37%. The growth at 1 µM (NCI-H460) was 9%, the growth at 1 µM (COLO 205) was -19% and the growth at 1 µM (HCC 2998 [7]) was 55%. It also gave a growth at 1 µM (SF-539 [8]) of 8%, a growth at 1 µM (MDA-MB-435 [9]) of -50% and a growth at 1 µM (SK-MEL-5 [10]) of 6%. The growth at 1 µM (UACC-257) was 54%, the growth at 1 µM (UACC-62 [15]) was 37% and the growth at 1 µM (UO-31) was 37%. For the same molecule, the growth at 100 µM (HCC 2998 [11]) was 10%, the growth at 100 µM (UACC-62 [16]) was 14% and the growth at 100 µM (RXF 393) was 5%. It also gave a growth at 100 µM (Hs-578T) of 17%, a GI50 (NCI-H23) of 733 nM and an LC50 (50% lethal concentration) (NCI-H23) greater than 100000 nM. The TGI (NCI-H23) was greater than 100000 nM, the GI50 (MDA-MB-435 [12]) was 148 nM and the CC50 (MDA-MB-435 [12]) was greater than 100000 nM. For the same molecule, the GI50 (786-0) was 542 nM, the TGI (786-0) was greater than 100000 nM and the CC50 (786-0) was greater than 100000 nM. For the same molecule, the GI50 (A498) was 178 nM, the TGI (A498) was 665 nM and the CC50 (A498) was greater than 100000 nM. For the same molecule, the GI50 (CAKI-1 [13]) was 511 nM, the TGI (CAKI-1 [13]) was greater than 100000 nM and the CC50 (CAKI-1 [13]) was greater than 100000 nM.
